Our source for the Activity, viability and inhibition values is ChEMBL document CHEMBL4330142, “Eupatoriopicrin Inhibits Pro-inflammatory Functions of Neutrophils via Suppression of IL-8 and TNF-alpha Production and p38 and ERK 1/2 MAP Kinases” (J Nat Prod, 2019).

Each structure is given as a SMILES string. Calls of active or inactive are those of the source. The rule behind the calls is not given here.

The subject of test [1] is Neutrophil. Put plainly: Inhibition of LPS-induced delay of apoptosis in human neutrophils assessed as late apoptotic cells at 2.5 uM preincubated for 1 hr followed by LPS stimulation and measured after 24 hrs by Annexin V-FITC/propidium iodide staining based flow cytometry (reference value: 9.5 +/- 1.8%). Format: functional. On the set-up: scale not given: the % may be the effect or the level left. In general terms: Flow cytometry measures light scatter and fluorescence of single cells or particles in a stream.

The subject of test [2] is Neutrophil. Put plainly: Inhibition of LPS-induced delay of apoptosis in human neutrophils assessed as necrotic cells at 2.5 uM preincubated for 1 hr followed by LPS stimulation and measured after 24 hrs by Annexin V-FITC/propidium iodide staining based flow cytometry (reference value: 2.1 +/- 0.4%). Format: functional. Also on record: scale not given: the % may be the effect or the level left.

The nature of test [3]: Anti-inflammatory activity in human PMN assessed as inhibition of fMLP/cytochalasin A-induced CD11b/CD18 expression by measuring CD11b/CD18 expression level at 2.5 uM preincubated for 30 mins followed by fMLP/cytochalasin A addition and measured after 30 mins by flow cytometry relative to control. Format: functional. On the set-up: scale not given: the % may be the effect or the level left. The method in brief:
(§1)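 Neutrophils preincubated with compound before stimulation with cytochalasin A combined with f-MLP; surface CD11b expression read by flow cytometry. Compounds from 10 mM DMSO stock diluted in buffer or RPMI 1640. Mean ± SEM of three experiments on neutrophils from independent donors, Dunnett's post hoc test versus stimulated control.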

Test [4] deals with Neutrophil. Put plainly: Inhibition of LPS-induced delay of apoptosis in human neutrophils assessed as viable cells at 2.5 uM preincubated for 1 hr followed by LPS stimulation and measured after 24 hrs by Annexin V-FITC/propidium iodide staining based flow cytometry (reference value: 75.4 +/- 1.1%). Format: functional. To be noted: read-out: Activity.
The test system of test [5] is Neutrophil. The test is described as follows: Inhibition of LPS-induced delay of apoptosis in human neutrophils assessed as early apoptotic cells at 2.5 uM preincubated for 1 hr followed by LPS stimulation and measured after 24 hrs by Annexin V-FITC/propidium iodide staining based flow cytometry (reference value: 13 +/- 1.9%). Format: functional. On the set-up: scale not given: the % may be the effect or the level left.

In test [6] the test system is Neutrophil. Put plainly: Inhibition of LPS-stimulated IL-8 production in human neutrophils at 2.5 uM after 24 hrs by ELISA. Format: functional, cell-based. Background: ELISA stands for enzyme-linked immunosorbent assay.
Test [7] relates to Neutrophil. The test is described as follows: Inhibition of LPS-stimulated TNFalpha production in human neutrophils at 2.5 uM after 24 hrs by ELISA. Format: functional, cell-based. The method in brief:
(§2)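 Human neutrophils were preincubated with compound, then LPS-stimulated. TNF-α in the culture medium was measured by ELISA 24 h after LPS. Three separate experiments used neutrophils from independent donors, each assayed in duplicate; mean ± SEM; Dunnett's test versus the stimulated control.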

The subject of test [8] is Neutrophil. Put plainly: Inhibition of LPS-stimulated TNFalpha production in human neutrophils at 50 uM after 24 hrs by ELISA. Format: functional, cell-based. In outline:
as §2

The test system of test [9] is Neutrophil. The test is described as follows: Inhibition of fMLP/cytochalasin A-stimulated elastase release in human neutrophils assessed as elastase level at 50 uM preincubated for 15 mins followed by fMLP/cytochalasin A stimulation and measured after 15 mins by SAAVNA substrate based spectrophotometric method (reference value: 100%). Also on record: scale not given: the % may be the effect or the level left.

A short description of test [10]: Anti-inflammatory activity in human PMN assessed as inhibition of fMLP/cytochalasin A-induced CD11b/CD18 expression by measuring CD11b/CD18 expression level at 50 uM preincubated for 30 mins followed by fMLP/cytochalasin A addition and measured after 30 mins by flow cytometry relative to control. Format: functional. Also on record: scale not given: the % may be the effect or the level left. The method in brief: as §1

The species named for another test is Homo sapiens. Put plainly: Anti-inflammatory activity in human PMN assessed as inhibition of fMLP/cytochalasin A-induced CD11b/CD18 expression at 2.5 uM preincubated for 30 mins followed by fMLP/cytochalasin A addition and measured after 30 mins by flow cytometry. Format: functional. In outline:
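Freshly isolated human PMNs were preincubated with compound, then stimulated with cytochalasin A plus f-MLP. Surface CD11b was read by FACS relative to the stimulated control. Three separate experiments used neutrophils from independent donors; mean ± SEM. Compounds came from 10 mM DMSO stocks diluted in Ca2+-free HBSS/PBS pH 7.4 or RPMI 1640.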

Take `CC[C@H]1OC(=O)[C@H](C)[C@@H](O[C@H]2C[C@@](C)(OC)[C@@H](O)[C@H](C)O2)[C@H](C)[C@@H](O[C@@H]2O[C@H](C)C[C@H](N(C)C)[C@H]2O)[C@](C)(OC)C[C@@H](C)C(=O)[C@H](C)[C@@H](O)[C@]1(C)O` [CLARITHROMYCIN]: the Activity in the test with Neutrophil [1] was found to be 13.3%; with Neutrophil [2] it was 1.1%; in [3], 67.7%; in the test with Neutrophil [5], 33.7%; with Neutrophil [9], 39%; in test [10], 31.5%. The viability at 2.5 µM in the test on Neutrophil [4] came to 49.8%. Further, the inhibition result in the test with Neutrophil [6] and in the test with Neutrophil [8] was “Active” in each case. In addition, the inhibition entry with Neutrophil [7] is “inactive”.
Consider `O=c1c(O)c(-c2ccc(O)c(O)c2)oc2cc(O)cc(O)c12` [QUERCETIN], for which the Activity came to 15.4% with Neutrophil [1], 1% with Neutrophil [2], 27% with Neutrophil [5] and 26.6% in the test on Neutrophil [9]. The viability at 2.5 µM in the test with Neutrophil [4] is 58.8%. Further, the inhibition entry with Neutrophil [7] and in the test listed under Homo sapiens was “inactive” each time. Also, the inhibition entry in the test on Neutrophil [8] is “Active”.
